# Assay results of several laboratories.
# Lines come from different studies, so protocols differ.
# Target: Ephrin type-A receptor 3 (EPHA3, Homo sapiens, UniProt P29320)
# One construct used (P29320 21-983): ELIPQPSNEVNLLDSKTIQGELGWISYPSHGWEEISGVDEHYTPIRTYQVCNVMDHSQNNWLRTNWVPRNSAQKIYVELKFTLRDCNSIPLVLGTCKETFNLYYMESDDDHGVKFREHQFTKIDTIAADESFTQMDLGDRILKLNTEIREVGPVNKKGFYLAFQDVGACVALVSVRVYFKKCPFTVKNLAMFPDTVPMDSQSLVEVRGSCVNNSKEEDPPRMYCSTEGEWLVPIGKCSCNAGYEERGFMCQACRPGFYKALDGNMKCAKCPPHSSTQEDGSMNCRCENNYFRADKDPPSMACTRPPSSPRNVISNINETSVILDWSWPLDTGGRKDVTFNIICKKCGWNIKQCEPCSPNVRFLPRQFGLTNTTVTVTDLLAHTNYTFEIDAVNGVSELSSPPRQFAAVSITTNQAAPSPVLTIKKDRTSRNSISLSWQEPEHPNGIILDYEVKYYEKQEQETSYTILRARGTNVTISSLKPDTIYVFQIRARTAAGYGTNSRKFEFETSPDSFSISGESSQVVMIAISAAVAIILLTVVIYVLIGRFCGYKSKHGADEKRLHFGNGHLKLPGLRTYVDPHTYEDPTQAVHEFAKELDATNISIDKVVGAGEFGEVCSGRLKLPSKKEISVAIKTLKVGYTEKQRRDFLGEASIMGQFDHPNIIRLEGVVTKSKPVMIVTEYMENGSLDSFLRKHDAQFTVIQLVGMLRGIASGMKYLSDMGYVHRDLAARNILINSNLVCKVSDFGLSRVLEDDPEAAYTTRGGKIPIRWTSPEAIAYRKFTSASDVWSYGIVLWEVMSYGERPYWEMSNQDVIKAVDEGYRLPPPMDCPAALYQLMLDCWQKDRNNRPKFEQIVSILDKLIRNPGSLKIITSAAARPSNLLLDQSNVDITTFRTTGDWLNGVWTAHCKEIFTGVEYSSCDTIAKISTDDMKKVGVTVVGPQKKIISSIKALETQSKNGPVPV
SMILES,read-out,technique,tested at,remaining binding [%]
COc1cnc(Nc2cccc(S(N)(=O)=O)c2)nc1N1CCN(c2ccccc2)C(=O)C1,binding,competition with immobilised ligand,1 µM,98
CC(=O)Nc1c(C(C)=O)c(=O)n(C)c2nc(-c3ccc(Cl)cc3Cl)c(-c3ccc(Cl)cc3)cc12,cell-free assay,competition with immobilised ligand,1 µM,100
c1cnn2ncc(-c3ccnc(N4CCC45COC5)n3)c2c1,binding,,1 µM,68
C[C@@H](c1ccc(-n2cnc3c(N)ncnc32)cc1)N1CCc2nn(C)c(Cc3ccccc3)c2C1=O,binding,competition with immobilised ligand,0.1 µM,83
O=C(NCCCN1CCOCC1)c1ccc(Nc2nccc(-c3cc4ccccc4s3)n2)cc1,binding,competition with immobilised ligand,1 µM,85
COc1cnc(Nc2cccc(S(N)(=O)=O)c2)nc1N1CCN(c2ccccc2)CC1,binding,competition with immobilised ligand,1 µM,73
C=CC(=O)N1CCC(C(=O)NCC(=O)N2CCN(c3nc(-c4cnc(N)nc4C(F)F)nc(N4CCOCC4)n3)CC2)CC1,binding,competition with immobilised ligand,1 µM,90
F[C@@H]1CCN(c2nccc(-c3cnn4ncccc34)n2)C1,binding,,1 µM,90
COc1ccc2c(O[C@@H]3C[C@H]4C(=O)N[C@]5(C(=O)O)CC5/C=C\CCCCC[C@H](NC(=O)OC5CCCC5)C(=O)N4C3)cc(-c3csc(NC(=O)C(C)C)n3)nc2c1C (stereo partly drawn),cell-free assay,competition with immobilised ligand,1 µM,97
O=C(c1ccc(Nc2ncc(Cl)c(-c3ccc(Cl)s3)n2)cc1)N1CCC(N2CCCC2)CC1,binding,competition with immobilised ligand,1 µM,68
CC1=C(C#N)[C@@H](c2ccc3[nH]nc(C)c3c2)C(C#N)=C(c2ccc(Cl)cc2)N1,cell-free assay,competition with immobilised ligand,1 µM,100
Cc1cnn2ncc(-c3ccnc(N(C)C)n3)c2c1,binding,,1 µM,84
O=C(NCC1CCOCC1)c1n[nH]cc1NC(=O)c1c(F)cccc1F,binding,competition with immobilised ligand,1 µM,82
CC1CCCN1c1nccc(-c2cnn3ncccc23)n1 (stereo not drawn),binding,,1 µM,97
O=C(c1ccc(Nc2nccc(-c3cc4ccccc4s3)n2)cc1)N1CCC(N2CCCC2)CC1,binding,competition with immobilised ligand,1 µM,94
CCS(=O)(=O)c1cc2cc(C[C@](O)(CC(C)(C)c3ccc(F)cc3C(N)=O)C(F)(F)F)[nH]c2cn1,cell-free assay,competition with immobilised ligand,1 µM,95
FC(F)(F)Oc1cccc(-c2cnc3ccc(-c4ccncc4)nn23)c1,cell-free assay,competition with immobilised ligand,5 µM,76
Cc1nc(C2CCN(C(=O)c3ccc(OC(F)(F)F)cc3N)CC2)c2ncc(N3CCN(C)CC3)cc2n1,cell-free assay,competition with immobilised ligand,1 µM,92
C[C@@H]1CCN(c2nccc(-c3cnn4ncccc34)n2)C1,binding,,1 µM,61
CN1CCN(c2cnc3c(C4CCN(C(=O)c5ccc(OC(F)(F)F)cc5N)CC4)ncnc3c2)CC1,cell-free assay,competition with immobilised ligand,1 µM,100
N[C@@H]1CCN(c2nccc(-c3cnn4ncccc34)n2)C1,binding,,1 µM,100
